Measurements: ChEMBL document CHEMBL1152630, “Synthesis and evaluation of benzo[b]thiophene derivatives as inhibitors of alkaline phosphatases” (Bioorg Med Chem, 2009)
Where a name gives a salt, the structure may show the parent alone.

Legend:
[1] = molecular target: Intestinal-type alkaline phosphatase (Bos taurus) (UniProt P19111); experiment: Inhibition of bovine intestinal alkaline phosphatase assessed as residual enzyme activity at 0.1 mM in presence of 1% DMSO at pH 10.4 at 37 degC relative to untreated control
Chain of Intestinal-type alkaline phosphatase (Bos taurus) (P19111 20-506 limits assumed): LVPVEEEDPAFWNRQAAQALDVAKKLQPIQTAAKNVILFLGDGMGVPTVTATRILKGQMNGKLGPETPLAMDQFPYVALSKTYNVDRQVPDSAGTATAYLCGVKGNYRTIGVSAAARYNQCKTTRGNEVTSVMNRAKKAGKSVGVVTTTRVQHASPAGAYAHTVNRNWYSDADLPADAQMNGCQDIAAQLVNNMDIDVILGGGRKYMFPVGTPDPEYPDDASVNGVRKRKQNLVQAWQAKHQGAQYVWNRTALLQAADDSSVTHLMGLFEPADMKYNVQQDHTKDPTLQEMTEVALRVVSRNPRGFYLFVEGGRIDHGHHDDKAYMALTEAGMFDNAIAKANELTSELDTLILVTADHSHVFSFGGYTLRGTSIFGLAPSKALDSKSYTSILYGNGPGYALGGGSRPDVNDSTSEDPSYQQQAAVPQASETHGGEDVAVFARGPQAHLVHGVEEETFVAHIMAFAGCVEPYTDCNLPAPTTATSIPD
Method in brief: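 Screening in 25 mM piperazine, 25 mM glycylglycine, 5 mM MgCl2, 5 µM ZnCl2, pH 10.4, 37 °C. BIAP (0.1–0.3 µg/mL) preincubated 10 min with 0.1 mM compound (final DMSO 1% v/v), no substrate. Reaction started with 0.05 mM pNPP; read at 420 nm (ε 18.6 cm⁻¹ mM⁻¹). Activity given relative to inhibitor-free control; sample-to-sample error 5%.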

Sus scrofa [2] = organism: Sus scrofa; experiment: Inhibition of porcine kidney tissue non-specific alkaline phosphatase assessed as residual enzyme activity at 0.4 mM in presence of 1% DMSO at pH 10.4 at 37 degC relative to untreated control
Sus scrofa [3] = organism: Sus scrofa; experiment: Inhibition of porcine kidney tissue non-specific alkaline phosphatase assessed as residual enzyme activity at 0.4 mM in presence of 4% DMSO at pH 10.4 at 37 degC relative to untreated control
[4] = Inhibition of porcine kidney tissue non-specific alkaline phosphatase at pH 7.8 at 37 degC; parameters: species or system Sus scrofa

Activity [1] [%]	Activity (Sus scrofa [2]) [%]	Activity (Sus scrofa [3]) [%]	Ki [4] [µM]	Structure (SMILES)
103	79	–	–	FC(F)c1c(-c2cccnc2)sc2ccccc12
99	–	10	93	c1ccc([C@H]2CN3CCSC3=N2)cc1 [LEVAMISOLE HYDROCHLORIDE]
99	–	11	85	C1=CN2CC(c3csc4ccccc34)N=C2S1 (stereo not given)
100	–	19	135	c1ccc2c(C3CN4CCSC4=N3)csc2c1 (stereo not given)
122	–	103	–	[O-][s+]1cc(Oc2ccc(Cl)cc2)c2ccccc21 (stereo not given)
30	–	80	–	O=Cc1c(-c2ccc(C(F)(F)F)cc2)sc2ccccc12
92	–	92	–	N#Cc1csc2ccccc12
73	–	96	–	COc1c(-c2ccccc2C)sc2ccccc12
108	–	88	–	O=[N+]([O-])c1ccccc1-c1sc2ccccc2c1-c1ccccc1[N+](=O)[O-]
62	–	95	–	O=Cc1c(-c2cccc(Cl)c2)sc2ccccc12
120	–	85	–	O=Cc1csc2ccccc12
104	–	78	–	Fc1ccc(Oc2csc3ccccc23)cc1
106	–	98	–	COc1ccc(Oc2c(-c3ccccc3C#N)sc3ccccc23)cc1
92	–	80	–	c1ccc2c(N3CCCCC3)csc2c1
41	–	77	–	O=Cc1c(-c2ccccc2)sc2ccccc12
102	–	97	–	FC(F)(F)COc1sc2ccccc2c1-c1cccnc1
